Data: ChEMBL document CHEMBL4004835, “Discovery of Novel Disruptor of Silencing Telomeric 1-Like (DOT1L) Inhibitors using a Target-Specific Scoring Function for the (S)-Adenosyl-l-methionine (SAM)-Dependent Methyltransferase Family” (J Med Chem, 2017)
Activity calls are given as the source filed them. The calls are words filed in the database; no cut-off is given here.

Columns and labels:
[1] = molecular target: T1, Histone-lysine N-methyltransferase, H3 lysine-79 specific (Homo sapiens, UniProt Q8TEK3); assay: Inhibition of N-terminal 6His-tagged human DOT1L (1 to 416 residues) expressed in Escherichia coli BL21(DE3) at 50 uM using histone H3 as substrate preincubated for 15 mins followed by SAM addition measured after 60 mins by AlphaLISA assay
Outline: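 DOT1L (80 nM final) preincubated with compound 15 min at 25 °C; SAM 1 mM and oligonucleosomes 0.25 ng/μL added in 50 mM Tris-HCl pH 8.0, 150 mM NaCl, 3 mM MgCl2, 0.1% BSA, 60 min at 25 °C; stopped with high-salt buffer; H3K79me2 detected with anti-H3 acceptor beads, biotinylated antibody, then streptavidin donor beads.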
Target sequence in this assay (Q8TEK3 whole entry, looked up, the tested form may be a part): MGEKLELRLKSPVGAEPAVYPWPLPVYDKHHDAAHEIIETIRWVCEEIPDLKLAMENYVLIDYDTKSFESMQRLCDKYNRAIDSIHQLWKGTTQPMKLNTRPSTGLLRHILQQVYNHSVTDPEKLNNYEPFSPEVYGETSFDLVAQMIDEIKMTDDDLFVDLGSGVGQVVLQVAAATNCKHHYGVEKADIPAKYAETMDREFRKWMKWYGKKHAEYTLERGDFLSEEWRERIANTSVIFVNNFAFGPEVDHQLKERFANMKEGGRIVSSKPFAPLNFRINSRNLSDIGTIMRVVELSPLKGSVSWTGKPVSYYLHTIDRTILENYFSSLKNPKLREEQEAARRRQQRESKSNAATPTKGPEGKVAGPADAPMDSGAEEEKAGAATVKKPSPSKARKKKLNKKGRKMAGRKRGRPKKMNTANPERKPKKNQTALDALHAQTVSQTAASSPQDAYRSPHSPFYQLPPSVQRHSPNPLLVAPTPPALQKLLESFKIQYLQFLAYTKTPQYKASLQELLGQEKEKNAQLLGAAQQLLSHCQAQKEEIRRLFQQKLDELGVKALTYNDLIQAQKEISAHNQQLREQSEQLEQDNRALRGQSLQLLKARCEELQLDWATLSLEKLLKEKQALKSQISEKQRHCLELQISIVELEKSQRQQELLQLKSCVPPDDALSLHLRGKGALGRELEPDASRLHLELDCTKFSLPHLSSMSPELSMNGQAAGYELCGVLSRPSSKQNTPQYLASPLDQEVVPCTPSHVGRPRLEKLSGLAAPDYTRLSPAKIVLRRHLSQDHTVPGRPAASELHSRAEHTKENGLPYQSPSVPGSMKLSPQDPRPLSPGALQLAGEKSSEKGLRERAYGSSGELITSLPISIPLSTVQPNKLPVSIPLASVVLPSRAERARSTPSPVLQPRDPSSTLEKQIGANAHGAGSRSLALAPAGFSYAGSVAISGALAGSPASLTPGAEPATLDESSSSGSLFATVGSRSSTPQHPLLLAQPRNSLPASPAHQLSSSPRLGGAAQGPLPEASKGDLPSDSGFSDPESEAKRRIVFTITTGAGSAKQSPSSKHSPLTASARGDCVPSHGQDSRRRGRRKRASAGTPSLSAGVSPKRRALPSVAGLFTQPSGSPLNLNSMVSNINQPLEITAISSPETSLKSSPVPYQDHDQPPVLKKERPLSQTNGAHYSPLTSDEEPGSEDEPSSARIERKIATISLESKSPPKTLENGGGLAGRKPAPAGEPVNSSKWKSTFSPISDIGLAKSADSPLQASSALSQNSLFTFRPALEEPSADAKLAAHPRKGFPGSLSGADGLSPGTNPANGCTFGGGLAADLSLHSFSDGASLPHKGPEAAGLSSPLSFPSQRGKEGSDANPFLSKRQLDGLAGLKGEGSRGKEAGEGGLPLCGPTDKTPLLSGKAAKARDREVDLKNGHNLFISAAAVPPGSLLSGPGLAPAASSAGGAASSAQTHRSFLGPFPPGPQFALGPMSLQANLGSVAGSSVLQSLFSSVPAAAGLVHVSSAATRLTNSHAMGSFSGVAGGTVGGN

[2] = molecular target: T1, Histone-lysine N-methyltransferase, H3 lysine-79 specific; assay: Inhibition of N-terminal 6His-tagged human DOT1L (1 to 416 residues) expressed in Escherichia coli BL21(DE3) at 50 uM preincubated for 15 mins followed by [3H]-SAM addition measured after 120 mins by radioactive methylation assay
Outline: (§1)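 DOT1L and compound preincubated 15 min at room temperature; oligonucleosome and 3H-SAM added; reaction 120 min at room temperature, stopped with cold SAM; transferred to 0.5% PEI-pretreated filter plate, washed 3× with water, read by liquid scintillation counting.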
Target sequence in this assay (Q8TEK3 whole entry, looked up, the tested form may be a part): as above

[3] = molecular target: T1, Histone-lysine N-methyltransferase, H3 lysine-79 specific; assay: Inhibition of N-terminal 6His-tagged human DOT1L (1 to 416 residues) expressed in Escherichia coli BL21(DE3) at preincubated for 15 mins followed by [3H]-SAM addition measured after 120 mins by radioactive methylation assay; outline: as §1
Target sequence in this assay (Q8TEK3 whole entry, the tested form may be a part): as the sequence (Q8TEK3 whole entry, looked up, the tested form may be a part) above

[4] = molecular target: T1, Histone-lysine N-methyltransferase, H3 lysine-79 specific; assay: Inhibition of N-terminal 6His-tagged human DOT1L (1 to 416 residues) expressed in Escherichia coli BL21(DE3) at 50 and 100 uM preincubated for 15 mins followed by [3H]-SAM addition measured after 120 mins by radioactive methylation assay; outline: as §1
Target sequence in this assay (Q8TEK3 whole entry, looked up, the tested form may be a part): as above

Row | Compound | inhibition [2] [%] | other results
1 | CC(C)N(CCCNC(=O)Nc1ccc(C(C)(C)C)cc1)C[C@H]1O[C@@H](n2ccc3c(N)ncnc32)[C@H](O)[C@@H]1O | – | inhibition [1]: > 40%
2 | Fc1cccc(-c2nn3c(-c4cccc(F)c4)nnc3s2)c1 | 11 | –
3 | CCOc1cc(CNCc2ccc(C(=O)O)cc2)ccc1OCc1cccs1 | – | inhibition [1]: > 40%; inhibition [4]: Active
4 | Brc1cccc(-c2nn3c(Cn4cnc5ccccc54)nnc3s2)c1 | 62 | IC50 [3]: 4.09 µM
5 | O=C1C/C(=N\Nc2nc(-c3cccc(O)c3)cs2)c2ccccc21 | – | inhibition [1]: > 40%; inhibition [4]: Active
6 | Fc1cccc(-c2nn3c(CSc4ccccc4)nnc3s2)c1 | 21 | –
7 | Fc1cccc(-c2nn3c(Cn4cnc5ccccc54)nnc3s2)c1 | 57 | –
8 | Fc1cccc(-c2nn3c(Cc4ccccc4F)nnc3s2)c1 | 25 | –
9 | Brc1ccc(-c2nn3c(Cn4nnc5ccccc54)nnc3s2)cc1 | 50 | –
10 | COc1cccc(-c2nn3c(Cn4nnc5ccccc54)nnc3s2)c1 | 70 | IC50 [3]: 6.47 µM
11 | c1ccc2c(c1)nnn2Cc1nnc2sc(C34CC5CC(CC(C5)C3)C4)nn12 | 38 | –
12 | COc1ccccc1-c1nn2c(Cn3nnc4ccccc43)nnc2s1 | 55 | –
13 | Cc1ccccc1Cc1nnc2sc(-c3cccc(F)c3)nn12 | 27 | –
14 | COc1ccc(-c2nn3c(Cn4nnc5ccccc54)nnc3s2)cc1OC | 56 | –
15 | c1coc(-c2nn3c(Cn4nnc5ccccc54)nnc3s2)c1 | 48 | –
16 | Fc1ccc(-c2nn3c(Cn4nnc5ccccc54)nnc3s2)cc1 | 69 | IC50 [3]: 4.64 µM
17 | c1ccc(OCc2nn3c(Cn4nnc5ccccc54)nnc3s2)cc1 | 43 | –
18 | CC(C)(C)c1ccc(-c2nn3c(Cn4nnc5ccccc54)nnc3s2)cc1 | 67 | IC50 [3]: 4.48 µM
19 | c1ccc2c(c1)nnn2Cc1nnc2sc(-c3ccc4c(c3)OCO4)nn12 | 65 | IC50 [3]: 3.96 µM
20 | Fc1cccc(-c2nn3c(Cc4ccccc4)nnc3s2)c1 | 33 | –
21 | COc1ccc(-c2nn3c(Cn4nnc5ccccc54)nnc3s2)cc1 | 54 | –
22 | Cc1ccc(Cn2c(SCC(=O)N/N=C/c3ccc(O)cc3)nc3ccccc32)cc1 | – | inhibition [1]: > 40%; inhibition [4]: Active
23 | c1ccc(Cc2nn3c(Cn4nnc5ccccc54)nnc3s2)cc1 | 63 | IC50 [3]: 19.4 µM
24 | CCCc1nnc2sc(-c3cccc(F)c3)nn12 | 35 | –

Further lines, with some results ahead:

Row | inhibition [2] [%] | Compound | other results
25 | 50 | CCOc1ccc(-c2nn3c(Cn4nnc5ccccc54)nnc3s2)cc1 | –
26 | 66 | c1ccc2c(c1)nnn2Cc1nnc2sc(-c3ccc4c(c3)OCCO4)nn12 | IC50 [3]: 8.4 µM
27 | 50 | Cc1cccc(OCc2nn3c(Cn4nnc5ccccc54)nnc3s2)c1 | –
28 | 72 | Cc1ccc(-c2nn3c(Cn4cnc5ccccc54)nnc3s2)cc1C | IC50 [3]: 17.4 µM
29 | 52 | Cc1ccc(OCc2nn3c(Cn4nnc5ccccc54)nnc3s2)cc1 | –
30 | 53 | c1ccc(-c2nn3c(Cn4nnc5ccccc54)nnc3s2)nc1 | –
31 | 55 | Cc1ccccc1-c1nn2c(Cn3nnc4ccccc43)nnc2s1 | –
32 | 18 | Fc1cccc(-c2nn3c(CCc4ccccc4)nnc3s2)c1 | –
33 | 6 | Fc1cccc(-c2nn3c(CN4CCCCC4)nnc3s2)c1 | –
34 | 13 | CCc1nnc2sc(-c3cccc(F)c3)nn12 | –
35 | 55 | c1ccc(-c2nn3c(Cn4cnc5ccccc54)nnc3s2)cc1 | –
36 | 15 | Fc1cccc(-c2nn3c(-c4ccccc4)nnc3s2)c1 | –
37 | 49 | Cc1nc2ccccc2n1Cc1nnc2sc(-c3ccc(F)c(Br)c3)nn12 | –
